Calls of active or inactive are those of the source. The calls are words filed in the database; no cut-off is given here.
What was measured:
[1] = Drug uptake in tumor of BALB/c mouse xenografted with […] cells at 0.25 umol/kg, iv measured at 24 hrs by fluorescence imaging; assay type: ADME, organism-based, Neoplasm; conditions: in vivo, dose 0.25 µmol/kg
Outline: (§1)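 Subcutaneous Colon 26 tumors (~50 mm3) on the shoulder of BALB/c mice, 3 mice/group. Photosensitizer 0.25 μmol/kg iv in 1% Tween 80/D5W. Under isoflurane, Maestro spectral imaging used the Deep Red filter set (Ex 671–705 nm, Em 750 nm long-pass, 2 s exposure). Images taken at 4, 8, 12, 24 and 48 h; unmixed tumor signal quantified.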

Colon 26 [2] = assay: (§2) Photodynamic therapy against […] cells xenografted in BALB/c mouse assessed as reduction tumor volumes by measuring tumor cure response at 0.25 umol/kg, iv exposed to laser light at 787 nm at a dose of 135 J/cm2 and 35 mW/cm2 after 24 hrs post dose measured at day 60 post dose; assay type: functional; conditions: dose 0.25 µmol/kg, time 60.0 day
Colon 26 [3] = assay: Photodynamic therapy against […] cells assessed as reduction in cell viability at 0.025 uM incubated for 24 hrs followed by exposure to light at 787 nm in the range of 0-1.0 J/cm2 irradiation by MTT assay; assay type: functional, cell-based
Outline: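 Murine Colon 26 cells (3600/well) exposed to 0.025 μM photosensitizer for 24 h. Irradiated at 787 nm from a tunable dye laser, 0–1.0 J/cm2 at 3.2 mW/cm2. MTT added 48 h after light. Blank-subtracted OD divided by untreated OD for each light dose gave percent survival. Single experiment in triplicate.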

Colon 26 [4] = assay: Photodynamic therapy against […] cells assessed as reduction in cell viability at 0.1 to 0.4 uM incubated for 24 hrs followed by exposure to 0.25J/cm2 irradiation by MTT assay; assay type: functional, cell-based; conditions: dose 0.1-0.4 µM
Outline: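 Murine Colon 26 cells (3600/well) exposed to a range of photosensitizer concentrations for 24 h, then irradiated at 787 nm, 0.25 J/cm2 (3.2 mW/cm2). MTT readout 48 h after light. Percent survival taken relative to untreated cells after blank subtraction. Experiments done in triplicate.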

[5] = Drug uptake in tumor of BALB/c mouse xenografted with […] cells at 0.25 umol/kg, iv measured after 4 hrs by fluorescence imaging; assay type: ADME, organism-based, Neoplasm; conditions: in vivo, dose 0.25 µmol/kg; outline: as §1
Colon 26 [6] = assay: Photodynamic therapy against […] cells xenografted in BALB/c mouse assessed as reduction tumor volumes by measuring tumor response at 0.25 umol/kg, iv exposed to laser light at 787 nm at a dose of 135 J/cm2 and 35 mW/cm2 after 12 hrs post dose measured at day 60 post dose; assay type: functional, organism-based; conditions: dose 0.25 µmol/kg, time 60.0 day
Colon 26 [7] = assay: Photodynamic therapy against […] cells xenografted in BALB/c mouse assessed as reduction tumor volumes by measuring tumor response at 0.25 umol/kg, iv exposed to laser light at 787 nm at a dose of 135 J/cm2 and 35 mW/cm2 after 48 hrs post dose measured at day 60 post dose; assay type: functional, organism-based; conditions: dose 0.25 µmol/kg, time 60.0 day
[8] = Photosensitizing activity in mouse Colon 26 cells assessed as induction of STAT3 cross-linking at 15 nM incubated for 24 hrs followed exposure to irradiation at 797 nm light (3 J/cm2) by Western blotting analysis
[9] = Photosensitizing activity in mouse Colon 26 cells assessed as induction of STAT3 cross-linking at 30 nM incubated for 24 hrs followed exposure to irradiation at 797 nm light (3 J/cm2) by Western blotting analysis
[10] = Photosensitizing activity in mouse Colon 26 cells assessed as induction of STAT3 cross-linking at 60 nM incubated for 24 hrs followed exposure to irradiation at 797 nm light (3 J/cm2) by Western blotting analysis
[11] = Photosensitizing activity in mouse Colon 26 cells assessed as induction of STAT3 cross-linking at 125 nM incubated for 24 hrs followed exposure to irradiation at 797 nm light (3 J/cm2) by Western blotting analysis
[12] = Photosensitizing activity in mouse Colon 26 cells assessed as induction of STAT3 cross-linking at 250 nM incubated for 24 hrs followed exposure to irradiation at 797 nm light (3 J/cm2) by Western blotting analysis
Mus musculus = assay: Photosensitizing activity in BALB/c mouse implanted with mouse Colon 26 cells assessed as induction of STAT3 cross-linking at 0.47 umol/kg, iv for 24 hrs followed by exposure to laser light at 787 nm by Western blotting analysis; conditions: BALB/c m, dose 0.47 µmol/kg
[13] = Drug uptake in tumor of BALB/c mouse xenografted with […] cells at 0.25 umol/kg, iv measured after 24 by fluorescence imaging; assay type: ADME, organism-based, Neoplasm; conditions: in vivo, 24 h, dose 0.25 µmol/kg; outline: as §1
[14] = as §2; assay type: functional; parameters: scale not given: the % may be the effect or the level left; conditions: dose 0.25 µmol/kg; time 60 day
[15] = Drug uptake in tumor of BALB/c mouse xenografted with mouse 4T1 cells at 0.25 umol/kg, iv measured after 24 hrs by fluorescence imaging based IVIS spectrum-CT method; assay type: ADME, organism-based, BALB/c m, Neoplasm; conditions: in vivo, dose 0.25 µmol/kg
Outline: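 BALB/c mice (3/group) were given 4T1-luc cells iv to seed lung tumors, and bioluminescence was imaged at day 9. Photosensitizer 0.25 μmol/kg iv, then fluorescence imaging at 24 h on IVIS Spectrum-CT (Ex 785 nm, Em >830 nm). The fluorescence image was merged with bioluminescence.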

[16] = Skin phototoxicity in BALB/c mouse assessed as foot response at 0.25 umol/kg, iv after 24 to 96 hrs post dose followed by mouse restrainment and one hind foot illumination with solar light for 30 mins; assay type: organism-based, BALB/c m; conditions: in vivo, 0.5 h, time 24-96 hrs, dose 0.25 µmol/kg
Outline: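 Non-tumor BALB/c mice given photosensitizer 0.25 μmol/kg iv. At 24, 48, 72 or 96 h (3 mice/group), one hind foot was illuminated for 30 min; the other foot served as control. Edema, erythema, epilation and desquamation scored 0 (normal) to 3 (loss of foot), followed for 4 more days.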

[17] = Stability in mouse Colon 26 cells culture media assessed as hydrolysis of methyl ester to carboxylic acid incubated for 24 hrs by TLC analysis; conditions: colon 26, 24 h
Colon 26 (mouse) = assay: Drug uptake in tumor of BALB/c mouse xenografted with mouse Colon 26 cells at 0.25 umol/kg, iv measured after 24 hrs followed by exposure to 787 nm light and stoppage of irradiation at regular intervals up to 30 mins by fluorescence imaging based IVIS spectrum-CT method; conditions: in vivo, at 0.25 µmol/kg
[18] = Drug uptake in tumor of BALB/c mouse xenografted with […] cells at 1 umol/kg, iv measured after 24 to 48 hrs using 14C-labeled cpd by scintillation counting method; assay type: ADME, organism-based, Neoplasm; conditions: in vivo, time 24-48 hrs, dose 1 µmol/kg
Outline: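 Colon 26 tumor-bearing BALB/c mice (~50 mm3) received 14C-labeled compound 1.0 μmol/kg iv (0.1 μCi/mouse), 3 mice/time point. Mice euthanized at 24, 48 and 72 h; tumor and muscle removed, weighed and solubilized overnight at 50 °C. Radioactivity counted; results given as mean cpm/g tissue ± SD.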

| Compound | Drug uptake [1] | Activity (Colon 26 [2]) | Activity (Colon 26 [3]) | Activity (Colon 26 [4]) | Activity (Colon 26 [7]) | Activity [8] [%] | Activity [9] [%] | Activity [10] [%] | Activity [11] [%] | Activity [12] [%] | Activity (Mus musculus) | further results |
| --- | --- | --- | --- | --- | --- | --- | --- | --- | --- | --- | --- | --- |
| CCCCO[C@@H](C)c1c(C)c2cc3nc(c4c5[nH]c(cc6nc(cc1[nH]2)[C@H](C)[C@H]6CC)c(C)c5C(=O)N(CCCC)C4=O)[C@@H](CCC(=O)OC)[C@@H]3C | Active | Active | Active |  |  |  |  |  |  |  |  |  |
| CCCCO[C@H](C)c1c(C)c2cc3nc(c4c5[nH]c(cc6nc(cc1[nH]2)[C@H](C)[C@H]6CC)c(C)c5C(=O)N(CCCC)C4=O)[C@@H](CCC(=O)OC)[C@@H]3C | Active | Active | Active |  |  |  |  |  |  |  |  |  |
| CCCCOC(C)c1c(C)c2cc3nc(c4c5[nH]c(cc6nc(cc1[nH]2)[C@H](C)[C@H]6CC)c(C)c5C(=O)N(CCCC)C4=O)[C@@H](CCC(=O)O)[C@@H]3C (some centres not stated) |  |  |  | Active | inactive | 0.3 | 1.2 | 5.8 | 9 | 15 | Active | Drug uptake [5]: Active; Activity (Colon 26 [6]): inactive |
| CCCCOC(C)c1c(C)c2cc3nc(c4c5[nH]c(cc6nc(cc1[nH]2)[C@H](C)[C@H]6CC)c(C)c5C(=O)N(CCCC)C4=O)[C@@H](CCC(=O)OC)[C@@H]3C (some centres not stated) | Active |  |  | Active | inactive | 0.1 | 0.2 | 0.5 | 1.5 | 2.4 | Active | Drug uptake [13]: Not Active; Activity [14]: 80%; Drug uptake [15]: Active; Activity [16]: Non-Toxic; Stabilty [17]: Stable; Drug uptake (Colon 26 (mouse)): 40% |
| CCCCN1C(=O)c2c3nc(cc4[nH]c(cc5nc(cc6[nH]c2c(c6C)C1=O)[C@H](CC)[C@H]5C)c(C(C)O[14CH2]CCC)c4C)[C@@H](C)[C@@H]3CCC(=O)OC (some centres not stated) |  |  |  |  |  |  |  |  |  |  |  | Drug uptake [18]: Active |
